Reference: ChEMBL document CHEMBL3864121, “Development of ebsulfur analogues as potent antibacterials against methicillin-resistant Staphylococcus aureus” (Bioorg Med Chem, 2016)
In brackets after ≈: the same amount, converted by molar mass. Activity calls are given as the source filed them. No cut-off for these calls is given here.

Key:
[1] = system: Staphylococcus aureus; experiment: Antibacterial activity against methicillin-resistant Staphylococcus aureus S14 measured after overnight incubation by broth double-dilution method; format: functional
Summary of the method: (§1)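 MIC by broth double-dilution in liquid Mueller-Hinton medium. Values are reported in µg/mL.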

[2] = system: Mycolicibacterium smegmatis; experiment: Antibacterial activity against Mycobacterium smegmatis MC2-155 measured after overnight incubation by broth double-dilution method; format: functional; settings: str. MC2 155; summary of the method: as §1
[3] = system: Enterococcus faecalis; experiment: Antibacterial activity against Enterococcus faecalis ATCC 49533 measured after overnight incubation by broth double-dilution method; format: functional
Summary of the method: (§2)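 MIC by broth double-dilution in Mueller-Hinton medium. Re-testing at the time-kill inoculum used 1×10^6 CFU/mL.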

[4] = system: Enterococcus faecium; experiment: Antibacterial activity against Enterococcus faecium BM4105-RF measured after overnight incubation by broth double-dilution method; format: functional; summary of the method: as §1
[5] = system: Staphylococcus aureus; experiment: Antibacterial activity against methicillin-sensitive Staphylococcus aureus ATCC 29213 measured after overnight incubation by broth double-dilution method; format: functional; summary of the method: as §1
[6] = system: Staphylococcus aureus; experiment: Antibacterial activity against methicillin-resistant Staphylococcus aureus C14 measured after overnight incubation by broth double-dilution method; format: functional; summary of the method: as §1
[7] = system: Staphylococcus aureus; experiment: Antibacterial activity against methicillin-resistant Staphylococcus aureus G1 measured after overnight incubation by broth double-dilution method; format: functional; summary of the method: as §1
[8] = system: Staphylococcus aureus; experiment: Antibacterial activity against methicillin-resistant Staphylococcus aureus S22 measured after overnight incubation by broth double-dilution method; format: functional; summary of the method: as §1
[9] = system: Staphylococcus aureus; experiment: Antibacterial activity against methicillin-resistant Staphylococcus aureus C1 measured after overnight incubation by broth double-dilution method; format: functional; summary of the method: as §1
[10] = system: Enterococcus; experiment: Antibacterial activity against Vancomycin-resistant Enterococcus measured after overnight incubation by broth double-dilution method; format: functional; summary of the method: as §1
[11] = Cytotoxicity against HEK293 cells assessed as cell death at […] measured after 24 hrs by resazurin dye-based fluorescence analysis relative to untreated control; format: toxicity; settings: human, hek293, 24 h
[12] = system: Staphylococcus aureus; experiment: Antibacterial activity against methicillin-resistant Staphylococcus aureus USA600 measured after overnight incubation by broth double-dilution method; format: functional; summary of the method: as §1
[13] = system: Enterococcus faecalis; experiment: Antibacterial activity against Enterococcus faecalis ATCC 29212 measured after overnight incubation by broth double-dilution method; format: functional; summary of the method: as §2
[14] = system: Staphylococcus aureus; experiment: Antibacterial activity against methicillin-resistant Staphylococcus aureus G12 measured after overnight incubation by broth double-dilution method; format: functional; summary of the method: as §1
[15] = system: Staphylococcus aureus; experiment: Antibacterial activity against methicillin-resistant Staphylococcus aureus 1 measured after overnight incubation by broth double-dilution method; format: functional; summary of the method: as §1
[16] = system: Staphylococcus aureus; experiment: Antibacterial activity against methicillin-sensitive Staphylococcus aureus ATCC 6538 measured after overnight incubation by broth double-dilution method; format: functional; summary of the method: as §1
[17] = system: Staphylococcus epidermidis; experiment: Antibacterial activity against Staphylococcus epidermidis ATCC 35984 measured after overnight incubation by broth double-dilution method; format: functional; settings: RP62A; summary of the method: as §2
[18] = system: Staphylococcus aureus; experiment: Antibacterial activity against methicillin-resistant Staphylococcus aureus NRS51 measured after overnight incubation by broth double-dilution method; format: functional; summary of the method: as §1
[19] = system: Staphylococcus aureus; experiment: Antibacterial activity against methicillin-resistant Staphylococcus aureus S17 measured after overnight incubation by broth double-dilution method; format: functional; summary of the method: as §1
[20] = system: Staphylococcus aureus; experiment: Antibacterial activity against methicillin-resistant Staphylococcus aureus 2 measured after overnight incubation by broth double-dilution method; format: functional; summary of the method: as §1
[21] = system: Staphylococcus aureus; experiment: Antibacterial activity against methicillin-resistant Staphylococcus aureus C19 measured after overnight incubation by broth double-dilution method; format: functional; summary of the method: as §1
[22] = system: Staphylococcus aureus; experiment: Antibacterial activity against methicillin-resistant Staphylococcus aureus USA300 measured after overnight incubation by broth double-dilution method; format: functional; summary of the method: as §1
[23] = system: Staphylococcus aureus; experiment: Antibacterial activity against methicillin-sensitive Staphylococcus aureus ATCC 25923 measured after overnight incubation by broth double-dilution method; format: functional; summary of the method: as §1
[24] = system: Staphylococcus aureus; experiment: Antibacterial activity against methicillin-resistant Staphylococcus aureus G14 measured after overnight incubation by broth double-dilution method; format: functional; summary of the method: as §1
[25] = system: Staphylococcus aureus; experiment: Antibacterial activity against methicillin-resistant Staphylococcus aureus USA200 measured after overnight incubation by broth double-dilution method; format: functional; summary of the method: as §1
[26] = system: Staphylococcus aureus; experiment: Antibacterial activity against methicillin-resistant Staphylococcus aureus ATCC 33591 measured after overnight incubation by broth double-dilution method; format: functional; summary of the method: as §1
[27] = system: Staphylococcus aureus; experiment: Antibacterial activity against methicillin-resistant Staphylococcus aureus G6 measured after overnight incubation by broth double-dilution method; format: functional; summary of the method: as §1
[28] = system: Listeria monocytogenes; experiment: Antibacterial activity against Listeria monocytogenes ATCC 19115 measured after overnight incubation by broth double-dilution method; format: functional; summary of the method: as §2
[29] = system: Staphylococcus aureus; experiment: Antibacterial activity against methicillin-resistant Staphylococcus aureus C16 measured after overnight incubation by broth double-dilution method; format: functional; summary of the method: as §1
[30] = system: Staphylococcus aureus; experiment: Antibacterial activity against methicillin-resistant Staphylococcus aureus NRS77 measured after overnight incubation by broth double-dilution method; format: functional; summary of the method: as §1
[31] = system: Staphylococcus aureus; experiment: Antibacterial activity against methicillin-resistant Staphylococcus aureus USA100 measured after overnight incubation by broth double-dilution method; format: functional; summary of the method: as §1
[32] = system: Staphylococcus aureus; experiment: Antibacterial activity against methicillin-resistant Staphylococcus aureus S22 using 1 10^6CFU/ml measured after overnight incubation by broth double-dilution method; format: functional
[33] = system: Staphylococcus aureus; experiment: Antibacterial activity against methicillin-resistant Staphylococcus aureus NRS4 measured after overnight incubation by broth double-dilution method; format: functional; summary of the method: as §1
[34] = system: Staphylococcus aureus; experiment: Antibacterial activity against methicillin-resistant Staphylococcus aureus C2 measured after overnight incubation by broth double-dilution method; format: functional; summary of the method: as §1
[35] = system: Staphylococcus aureus; experiment: Antibacterial activity against methicillin-resistant Staphylococcus aureus S24 measured after overnight incubation by broth double-dilution method; format: functional; summary of the method: as §1
[36] = system: Staphylococcus aureus; experiment: Antibacterial activity against methicillin-resistant Staphylococcus aureus C7 measured after overnight incubation by broth double-dilution method; format: functional; summary of the method: as §1
[37] = system: Staphylococcus aureus; experiment: Antibacterial activity against methicillin-resistant Staphylococcus aureus BRS3 measured after overnight incubation by broth double-dilution method; format: functional; summary of the method: as §1
[38] = Cytotoxicity against HEK293 cells assessed as cell death up to 10 ug/ml measured after 24 hrs by resazurin dye-based fluorescence analysis relative to untreated control; format: toxicity; settings: human, hek293, 24 h

Compound | MIC [1] [µg/mL] | MIC [2] [µg/mL] | MIC [3] [µg/mL] | MIC [4] [µg/mL] | MIC [5] [µg/mL] | MIC [6] [µg/mL] | MIC [7] [µg/mL] | MIC [8] [µg/mL] | MIC [9] [µg/mL] | MIC [10] [µg/mL] | MIC [12] [µg/mL] | MIC [13] [µg/mL] | MIC [14] [µg/mL] | MIC [15] [µg/mL] | MIC [16] [µg/mL] | MIC [17] [µg/mL] | MIC [18] [µg/mL] | MIC [19] [µg/mL] | MIC [20] [µg/mL] | MIC [21] [µg/mL] | other results
O=c1c2ccccc2sn1C1CCCC1 | 0.5 (≈ 2.28 µM) | 2 (≈ 9.12 µM) | > 125 | > 125 | 2 (≈ 9.12 µM) | 3.9 (≈ 17.8 µM) | 2 (≈ 9.12 µM) | 7.8 (≈ 35.6 µM) | 3.9 (≈ 17.8 µM) | 2 (≈ 9.12 µM) | 7.8 (≈ 35.6 µM) | > 125 | 3.9 (≈ 17.8 µM) | 2 (≈ 9.12 µM) | 7.8 (≈ 35.6 µM) | 2 (≈ 9.12 µM) |  |  |  |  | Activity [11]: > 20%
CCCCCn1sc2ccccc2c1=O | ≤ 0.25 | 2 (≈ 9.04 µM) | > 125 | 15.6 (≈ 70.5 µM) | 3.9 (≈ 17.6 µM) | 3.9 (≈ 17.6 µM) | 0.5 (≈ 2.26 µM) | 3.9 (≈ 17.6 µM) | 2 (≈ 9.04 µM) | 1 (≈ 4.52 µM) | 3.9 (≈ 17.6 µM) | 7.8 (≈ 35.2 µM) | 2 (≈ 9.04 µM) | 0.5 (≈ 2.26 µM) | 7.8 (≈ 35.2 µM) | 3.9 (≈ 17.6 µM) | 3.9 (≈ 17.6 µM) | 2 (≈ 9.04 µM) | 2 (≈ 9.04 µM) | 1 (≈ 4.52 µM) | MIC [22]: 3.9 µg/mL (≈ 17.6 µM); MIC [23]: 3.9 µg/mL (≈ 17.6 µM); MIC [24]: 2 µg/mL (≈ 9.04 µM); MIC [25]: 3.9 µg/mL (≈ 17.6 µM); MIC [26]: 1 µg/mL (≈ 4.52 µM); MIC [27]: 2 µg/mL (≈ 9.04 µM); MIC [28]: 3.9 µg/mL (≈ 17.6 µM); MIC [29]: 7.8 µg/mL (≈ 35.2 µM); MIC [30]: 2 µg/mL (≈ 9.04 µM); MIC [31]: 3.9 µg/mL (≈ 17.6 µM); Activity [32]: Active; MIC [33]: 2 µg/mL (≈ 9.04 µM); MIC [34]: 2 µg/mL (≈ 9.04 µM); MIC [35]: 3.9 µg/mL (≈ 17.6 µM); MIC [36]: 2 µg/mL (≈ 9.04 µM); MIC [37]: 3.9 µg/mL (≈ 17.6 µM)
O=c1c2ccccc2sn1-c1cccc2ccccc12 | ≤ 0.25 | 1 (≈ 3.61 µM) | > 125 | > 125 | 0.5 (≈ 1.8 µM) | 2 (≈ 7.21 µM) | 2 (≈ 7.21 µM) | 1 (≈ 3.61 µM) | 2 (≈ 7.21 µM) | 0.5 (≈ 1.8 µM) | 2 (≈ 7.21 µM) | > 125 | 0.5 (≈ 1.8 µM) | 1 (≈ 3.61 µM) | > 125 | 0.25 (≈ 0.901 µM) | 1 (≈ 3.61 µM) | 1 (≈ 3.61 µM) | 0.5 (≈ 1.8 µM) | 0.5 (≈ 1.8 µM) | MIC [22]: 2 µg/mL (≈ 7.21 µM); MIC [23]: 2 µg/mL (≈ 7.21 µM); MIC [24]: 2 µg/mL (≈ 7.21 µM); MIC [25]: 2 µg/mL (≈ 7.21 µM); Activity [38]: > 20%; MIC [26]: 0.5 µg/mL (≈ 1.8 µM); MIC [27]: 0.5 µg/mL (≈ 1.8 µM); MIC [28]: 2 µg/mL (≈ 7.21 µM); MIC [29]: 15.6 µg/mL (≈ 56.2 µM); MIC [30]: 2 µg/mL (≈ 7.21 µM); MIC [31]: 0.5 µg/mL (≈ 1.8 µM); MIC [33]: 2 µg/mL (≈ 7.21 µM); MIC [34]: 0.5 µg/mL (≈ 1.8 µM); MIC [35]: 0.5 µg/mL (≈ 1.8 µM); MIC [36]: 1 µg/mL (≈ 3.61 µM); MIC [37]: 2 µg/mL (≈ 7.21 µM)
